Experimental data published in PubChem BioAssay AID623952 (Vanderbilt High Throughput Screening Facility, 2012).

Each compound was assayed against G protein-activated inward rectifier potassium channel 2 (Homo sapiens) + G protein-activated inward rectifier potassium channel 1 (Homo sapiens) (UniProt P48051+P48549) (assay: GIRK1/2 channel opening, thallium influx – cell-based, minus mGlu8, HEK-293 hGIRK1/2, thallium flux, dose response (AID 623952)). Conditions: HEK-293 hGIRK1/2, thallium flux FluoZin-2 fluorescence.
Sequence of G protein-activated inward rectifier potassium channel 2 (Homo sapiens) + G protein-activated inward rectifier potassium channel 1 (Homo sapiens) (P48051 whole entry, looked up): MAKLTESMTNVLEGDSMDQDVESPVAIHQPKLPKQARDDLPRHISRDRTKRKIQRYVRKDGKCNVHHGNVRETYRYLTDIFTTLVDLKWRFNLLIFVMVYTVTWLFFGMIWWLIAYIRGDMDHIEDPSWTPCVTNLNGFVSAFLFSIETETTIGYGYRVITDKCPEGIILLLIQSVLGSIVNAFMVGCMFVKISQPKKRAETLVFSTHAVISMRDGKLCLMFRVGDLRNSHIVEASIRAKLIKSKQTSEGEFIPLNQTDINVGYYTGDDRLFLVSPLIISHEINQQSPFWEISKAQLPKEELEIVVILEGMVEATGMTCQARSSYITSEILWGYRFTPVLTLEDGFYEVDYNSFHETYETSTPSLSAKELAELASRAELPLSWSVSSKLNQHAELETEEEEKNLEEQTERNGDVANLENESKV
Sequence of G protein-activated inward rectifier potassium channel 2 (Homo sapiens) + G protein-activated inward rectifier potassium channel 1 (Homo sapiens) (P48549 whole entry, looked up): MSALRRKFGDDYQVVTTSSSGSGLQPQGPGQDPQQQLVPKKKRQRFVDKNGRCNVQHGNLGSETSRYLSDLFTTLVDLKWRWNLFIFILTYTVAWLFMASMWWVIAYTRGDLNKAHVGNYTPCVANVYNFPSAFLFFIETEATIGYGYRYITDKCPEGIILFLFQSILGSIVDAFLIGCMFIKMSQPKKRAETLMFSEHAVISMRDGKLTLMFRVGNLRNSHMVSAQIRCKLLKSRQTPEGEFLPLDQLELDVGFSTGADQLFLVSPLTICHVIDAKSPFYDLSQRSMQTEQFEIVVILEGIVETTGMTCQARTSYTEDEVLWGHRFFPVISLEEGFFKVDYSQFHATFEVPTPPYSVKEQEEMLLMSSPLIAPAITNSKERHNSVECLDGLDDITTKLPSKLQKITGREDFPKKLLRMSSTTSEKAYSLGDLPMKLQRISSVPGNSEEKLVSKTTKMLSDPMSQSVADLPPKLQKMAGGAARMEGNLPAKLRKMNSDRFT
Procedure, shortened: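 Material: HEK-293 cells stably carrying hGIRK1/2; also added: bicarbonate thallium stimulus at pH 7.4, glutamate at EC20; schedule: dye loading ~60 min room temperature, compound 4 min pre-stimulus; measured by: FluoZin-2 fluorescence thallium flux; measure: post-thallium F/F0 slope minus vehicle, four-parameter logistic fit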

In order of falling EC50:
1. Cc1cc(NC(=O)Nc2ccccc2)n(-c2ccccc2)n1  1690 nM
2. Cc1ccc(NC(=O)Cc2ccccc2Cl)cc1S(=O)(=O)N(C)C  799 nM
3. Cc1ccc(-c2nnn(CC(=O)NC3CC4CCC3C4)n2)cc1 (centres undefined)  700 nM
4. CCOc1ccccc1Nc1nnc(Cc2ccccc2Cl)c(=O)[nH]1  250 nM
